Calls of active or inactive are those of the source. The calls are words filed in the database; no cut-off is given here.
Assays:
[1] = molecular target: Cathepsin B (Homo sapiens) (UniProt P07858); assay: Tested for inhibition of cathepsin B by the compound; NI = No Inhibition
Cathepsin B [2] = assay: Tested for inhibition of cathepsin B by the compound; NI = No Inhibition
Caspase-1 (Homo sapiens) = molecular target: T1, Caspase-1 (Homo sapiens) (UniProt P29466); assay: Second-order inhibition rate of caspase-1 was determined by progress curve method
T1 sequence (whole entry): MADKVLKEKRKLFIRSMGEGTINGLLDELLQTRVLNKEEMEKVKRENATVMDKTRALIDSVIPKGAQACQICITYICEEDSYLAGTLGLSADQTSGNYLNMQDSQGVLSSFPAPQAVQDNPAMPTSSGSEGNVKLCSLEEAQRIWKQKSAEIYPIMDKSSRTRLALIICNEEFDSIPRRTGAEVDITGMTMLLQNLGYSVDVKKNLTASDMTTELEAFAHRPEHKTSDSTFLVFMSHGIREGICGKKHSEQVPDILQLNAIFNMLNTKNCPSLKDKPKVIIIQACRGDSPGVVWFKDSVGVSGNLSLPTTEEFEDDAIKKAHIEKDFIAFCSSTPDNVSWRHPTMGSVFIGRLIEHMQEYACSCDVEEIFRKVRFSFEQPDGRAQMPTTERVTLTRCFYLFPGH
Procedure, shortened: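 Caspase-1 assay buffer: 100 mM HEPES, 0.5 mM EDTA, 20% (v/v) glycerol, 5 mM DTT, pH 7.5. Substrate: Ac-YVAD-AMC.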

[3] = Tested for inhibition of chymotrypsinogen by the compound; NI = No Inhibition
Papain (Carica papaya) [4] = molecular target: T2, Papain (Carica papaya) (UniProt P00784); assay: Tested for inhibition of papain by the compound; NI = No Inhibition
T2 sequence (whole entry): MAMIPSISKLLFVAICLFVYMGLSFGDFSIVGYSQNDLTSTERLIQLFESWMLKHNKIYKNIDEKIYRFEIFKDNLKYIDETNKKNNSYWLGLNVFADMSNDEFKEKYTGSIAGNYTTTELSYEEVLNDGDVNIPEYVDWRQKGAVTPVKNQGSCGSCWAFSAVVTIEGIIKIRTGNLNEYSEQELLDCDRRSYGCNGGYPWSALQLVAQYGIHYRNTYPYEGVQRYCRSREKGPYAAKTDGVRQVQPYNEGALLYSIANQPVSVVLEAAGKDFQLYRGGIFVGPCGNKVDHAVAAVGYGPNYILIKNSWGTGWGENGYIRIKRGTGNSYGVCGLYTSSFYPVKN

Pepsin A (Sus scrofa) = Pepsin A (Sus scrofa) (UniProt P00791); assay: Tested for inhibition of porcine pepsin by the compound; NI = No Inhibition
Caspase-3 (Homo sapiens) [5] = molecular target: T3, Caspase-3 (Homo sapiens) (UniProt P42574); assay: Second-order inhibition rate of caspase-3 was determined by progress curve method
T3 sequence (whole entry): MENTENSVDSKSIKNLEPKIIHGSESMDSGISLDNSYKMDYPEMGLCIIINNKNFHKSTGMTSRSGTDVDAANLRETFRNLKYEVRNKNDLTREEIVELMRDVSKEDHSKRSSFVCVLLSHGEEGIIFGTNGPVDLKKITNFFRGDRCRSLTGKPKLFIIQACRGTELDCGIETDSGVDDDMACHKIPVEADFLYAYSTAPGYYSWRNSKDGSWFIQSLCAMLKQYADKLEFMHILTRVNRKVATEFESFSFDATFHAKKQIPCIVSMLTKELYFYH
Procedure, shortened: (§1)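 Caspases-3, -6 and -8 were assayed in 50 mM HEPES, 100 mM NaCl, 0.1% (w/v) CHAPS, 10% (w/v) sucrose and 10 mM DTT, pH 7.4. Substrate: Cbz-DEVD-AFC or Cbz-DEVD-AMC.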

[6] = Tested for inhibition of chymotrypsinogen by the compound; ND = Not determined
Caspase-6 (Homo sapiens) [7] = molecular target: T4, Caspase-6 (Homo sapiens) (UniProt P55212); assay: Second-order inhibition rate of caspase-6 was determined by progress curve method; procedure, shortened: as §1
T4 sequence (whole entry): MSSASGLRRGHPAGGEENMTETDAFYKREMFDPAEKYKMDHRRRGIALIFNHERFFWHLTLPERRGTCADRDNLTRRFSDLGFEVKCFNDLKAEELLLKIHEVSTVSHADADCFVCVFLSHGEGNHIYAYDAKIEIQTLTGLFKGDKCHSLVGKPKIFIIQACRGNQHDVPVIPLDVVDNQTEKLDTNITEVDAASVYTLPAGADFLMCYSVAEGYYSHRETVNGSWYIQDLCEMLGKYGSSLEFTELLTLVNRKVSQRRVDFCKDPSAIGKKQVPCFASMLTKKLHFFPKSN

[8] = molecular target: Human immunodeficiency virus type 1 protease (Human immunodeficiency virus 1) (UniProt Q72874); assay: Tested for inhibition of HIV-1 protease by the compound; NI = No Inhibition
Caspase-8 (Homo sapiens) [9] = molecular target: Caspase-8 (Homo sapiens) (UniProt Q14790); assay: Second-order inhibition rate of caspase-8 was determined by progress curve method; procedure, shortened: as §1
[10] = molecular target: Cathepsin D (Homo sapiens) (UniProt P07339); assay: Tested for inhibition of human cathepsin D by the compound; NI = No Inhibition
[11] = molecular target: Plasmepsin II (Plasmodium falciparum) (UniProt P46925); assay: Inhibition of plasmepsin-2 from Plasmodium falciparum; NI = No Inhibition
[12] = molecular target: Granzyme B (Homo sapiens) (UniProt P10144); assay: Tested for inhibition of granzyme B by the compound; NI = No Inhibition
[13] = molecular target: Granzyme B (Homo sapiens) (UniProt P10144); assay: Tested for inhibition of granzyme B by the compound
Papain (Carica papaya) [14] = molecular target: T2, Papain (Carica papaya); assay: Tested for inhibition of papain by the compound
[15] = molecular target: Cathepsin B (Homo sapiens) (UniProt P07858); assay: Tested for inhibition of cathepsin B by the compound
Cathepsin B [16] = assay: Tested for inhibition of cathepsin B by the compound
Caspase-8 (Homo sapiens) [17] = molecular target: Caspase-8 (Homo sapiens) (UniProt Q14790); assay: Second-order inhibition rate of caspase-8 was determined by progress curve method; No inhibition; procedure, shortened: as §1
Caspase-6 (Homo sapiens) [18] = molecular target: T4, Caspase-6 (Homo sapiens); assay: Second-order inhibition rate of caspase-6 was determined by progress curve method; No inhibition; procedure, shortened: as §1
Caspase-3 (Homo sapiens) [19] = molecular target: T3, Caspase-3 (Homo sapiens); assay: Second-order inhibition rate of caspase-3 was determined by progress curve method; No inhibition; procedure, shortened: as §1
[20] = molecular target: Human immunodeficiency virus type 1 protease (Human immunodeficiency virus 1) (UniProt Q72874); assay: Tested for inhibition of HIV-1 protease; NI = No Inhibition

Pepsin A (Sus scrofa), sequence (P00791 60-385 limits assumed): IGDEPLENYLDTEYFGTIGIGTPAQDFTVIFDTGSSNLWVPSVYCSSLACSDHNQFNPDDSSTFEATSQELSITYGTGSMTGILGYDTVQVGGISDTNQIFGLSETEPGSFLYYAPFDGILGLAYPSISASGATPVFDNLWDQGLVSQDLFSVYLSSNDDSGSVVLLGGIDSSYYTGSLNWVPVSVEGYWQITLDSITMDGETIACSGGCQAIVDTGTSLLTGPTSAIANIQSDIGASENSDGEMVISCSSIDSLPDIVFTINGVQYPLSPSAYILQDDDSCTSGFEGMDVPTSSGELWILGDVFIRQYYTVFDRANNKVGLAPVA
Cathepsin D (Homo sapiens), sequence (P07339 65-162 limits assumed): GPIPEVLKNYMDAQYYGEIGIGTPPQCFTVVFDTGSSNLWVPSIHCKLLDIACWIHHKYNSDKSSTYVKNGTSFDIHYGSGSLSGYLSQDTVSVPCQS
Cathepsin D (Homo sapiens), sequence (P07339 169-412 limits assumed): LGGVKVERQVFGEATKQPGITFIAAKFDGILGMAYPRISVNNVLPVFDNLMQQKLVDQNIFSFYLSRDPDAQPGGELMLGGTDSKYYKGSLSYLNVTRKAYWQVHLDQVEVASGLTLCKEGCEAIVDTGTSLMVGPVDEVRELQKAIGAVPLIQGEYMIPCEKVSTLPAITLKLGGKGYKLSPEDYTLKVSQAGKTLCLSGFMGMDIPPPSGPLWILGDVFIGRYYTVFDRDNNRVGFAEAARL
Plasmepsin II (Plasmodium falciparum), sequence (P46925 125-453 limits assumed): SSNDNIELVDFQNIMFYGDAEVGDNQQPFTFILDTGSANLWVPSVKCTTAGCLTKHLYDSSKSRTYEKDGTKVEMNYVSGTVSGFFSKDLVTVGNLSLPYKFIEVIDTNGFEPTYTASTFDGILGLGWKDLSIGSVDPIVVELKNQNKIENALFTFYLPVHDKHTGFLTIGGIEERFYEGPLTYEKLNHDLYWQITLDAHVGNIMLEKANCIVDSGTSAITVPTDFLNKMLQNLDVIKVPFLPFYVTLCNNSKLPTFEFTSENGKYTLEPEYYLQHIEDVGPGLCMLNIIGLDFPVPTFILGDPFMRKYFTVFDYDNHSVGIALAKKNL
Granzyme B (Homo sapiens), sequence (P10144 whole entry): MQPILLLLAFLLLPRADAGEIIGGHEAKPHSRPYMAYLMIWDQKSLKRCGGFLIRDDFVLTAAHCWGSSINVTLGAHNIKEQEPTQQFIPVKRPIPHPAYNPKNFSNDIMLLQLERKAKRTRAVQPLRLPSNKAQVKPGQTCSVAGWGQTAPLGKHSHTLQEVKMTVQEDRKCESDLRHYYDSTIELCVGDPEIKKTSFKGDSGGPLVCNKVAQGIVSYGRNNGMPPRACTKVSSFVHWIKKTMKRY
Caspase-8 (Homo sapiens), sequence (Q14790 217-374 limits assumed): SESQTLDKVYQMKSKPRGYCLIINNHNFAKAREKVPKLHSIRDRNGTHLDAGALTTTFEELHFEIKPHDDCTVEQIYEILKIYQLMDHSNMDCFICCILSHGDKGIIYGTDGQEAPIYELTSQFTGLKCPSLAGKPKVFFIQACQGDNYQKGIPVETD
Caspase-8 (Homo sapiens), sequence (Q14790 385-479 limits assumed): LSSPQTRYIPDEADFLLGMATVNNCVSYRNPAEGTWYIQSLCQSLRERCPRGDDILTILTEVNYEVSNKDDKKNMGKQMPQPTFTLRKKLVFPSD

Row | SMILES | k obs / 1 [1] | k obs / 1 (Cathepsin B [2]) | k2 (Caspase-1 (Homo sapiens)) [M⁻¹ s⁻¹] | k obs / 1 [3] | k obs / 1 (Papain (Carica papaya) [4]) | k obs / 1 (Pepsin A (Sus scrofa)) | k2 (Caspase-3 (Homo sapiens) [5]) [M⁻¹ s⁻¹] | k2 (Caspase-6 (Homo sapiens) [7]) [M⁻¹ s⁻¹] | k obs / 1 [8] | k2 (Caspase-8 (Homo sapiens) [9]) [M⁻¹ s⁻¹] | k obs / 1 [10] | k obs / 1 [11] | k obs / 1 [13] [M⁻¹ s⁻¹] | further results
1 | CC(C)[C@H](NC(=O)CCc1ccccc1)C(=O)N[C@@H](C)C(=O)NN(CC(=O)O)C(=O)[C@H]1O[C@@H]1CCc1ccccc1 | inactive | inactive | 300 | inactive | inactive |  |  |  |  |  |  |  |  | 
2 | CCOC(=O)[C@H]1O[C@@H]1C(=O)N(CC(=O)O)NC(=O)[C@@H](NC(=O)[C@H](CCC(=O)O)NC(=O)OCc1ccccc1)C(C)C |  |  | 58500 |  |  | inactive | 50500 | 4180 | inactive | 195000 | inactive | inactive |  | k obs / 1 [6]: 86 M⁻¹ s⁻¹
3 | CCOC(=O)[C@H]1O[C@@H]1C(=O)N(CC(=O)O)NC(=O)[C@@H](NC(=O)C(CCC(=O)O)NC(=O)[C@H](CC(C)C)NC(=O)OCc1ccccc1)[C@@H](C)O (stereo partly specified) | inactive | inactive | 25700 | 36 M⁻¹ s⁻¹ | inactive | inactive | 3210 | 8620 | inactive | 61200 | inactive | inactive |  | k obs / 1 [12]: inactive
4 | CCOC(=O)[C@H]1O[C@@H]1C(=O)N(CC(=O)O)NC(=O)[C@@H](NC(=O)[C@H](CCC(=O)O)NC(=O)[C@H](CC(=O)O)NC(=O)OCc1ccccc1)C(C)C | inactive | inactive | 11800 | 46 M⁻¹ s⁻¹ | inactive |  | 1.07e+06 | 5440 |  | 95500 |  |  | < 0.1 | 
5 | CCOC(=O)[C@H]1O[C@@H]1C(=O)N(CC(=O)O)NC(=O)[C@@H](NC(=O)[C@H](CCC(=O)O)NC(=O)[C@@H](NC(=O)OCc1ccccc1)[C@@H](C)CC)[C@@H](C)O | inactive | inactive | 12400 |  |  | inactive | 4080 | 45800 | inactive | 52800 | inactive | inactive | 0.65 | 
6 | CCOC(=O)[C@@H]1O[C@H]1C(=O)N(CC(=O)O)NC(=O)[C@@H](NC(=O)C(CCC(=O)O)NC(=O)[C@H](CC(=O)O)NC(=O)OCc1ccccc1)C(C)C (stereo partly specified) | inactive | inactive | 4320 | inactive | inactive | inactive | 464000 | 475 | inactive | 785 | inactive | inactive | < 0.1 | 
7 | CC(C)[C@H](NC(=O)CCc1ccccc1)C(=O)N[C@@H](C)C(=O)NN(CC(=O)O)C(=O)[C@H]1O[C@@H]1C(=O)OCc1ccccc1 (stereo in doubt) |  |  | 18100 | 21 M⁻¹ s⁻¹ |  |  | 680 |  |  |  |  |  |  | k obs / 1 (Papain (Carica papaya) [14]): < 10 M⁻¹ s⁻¹; k obs / 1 [15]: < 10 M⁻¹ s⁻¹; k obs / 1 (Cathepsin B [16]): No inhibition
8 | CCOC(=O)[C@@H]1O[C@H]1C(=O)N(CC(=O)O)NC(=O)[C@@H](NC(=O)C(CCC(=O)O)NC(=O)[C@H](CC(C)C)NC(=O)OCc1ccccc1)[C@@H](C)O (stereo partly specified) | inactive | inactive | 19600 | 15 M⁻¹ s⁻¹ | inactive |  | 3250 | 4390 |  | 34700 |  |  |  | 
9 | CC(C)[C@H](NC(=O)CCc1ccccc1)C(=O)N[C@@H](C)C(=O)NN(CC(=O)O)C(=O)[C@H]1O[C@@H]1C(=O)OCc1ccccc1 (stereo in doubt; 23d(S,S)) |  |  | 52100 |  |  | inactive | 1470 | 165 | inactive | 1560 | inactive | inactive | < 0.3 | k obs / 1 [15]: < 10 M⁻¹ s⁻¹
10 | CCOC(=O)[C@@H]1O[C@H]1C(=O)N(CC(=O)O)NC(=O)[C@H](C)NC(=O)[C@@H](NC(=O)CCc1ccccc1)C(C)C |  |  | 6290 |  |  |  |  |  |  |  |  |  |  | k2 (Caspase-8 (Homo sapiens) [17]): inactive; k2 (Caspase-6 (Homo sapiens) [18]): inactive; k2 (Caspase-3 (Homo sapiens) [19]): inactive
11 | CCOC(=O)[C@H]1O[C@@H]1C(=O)N(CC(=O)O)NC(=O)[C@H](C)NC(=O)[C@@H](NC(=O)CCc1ccccc1)C(C)C |  |  | 32200 |  |  | inactive | 1040 | 75 |  | 1570 | inactive | inactive |  | k obs / 1 [20]: inactive

— ChEMBL document CHEMBL1149106, “Design, synthesis, and evaluation of aza-peptide epoxides as selective and potent inhibitors of caspases-1, -3, -6, and -8” (J Med Chem, 2004)
